Laboratory results reported in ChEMBL document CHEMBL1143328, “Determination of 1-aryl-4-propylpiperazine pKa values: the substituent on aryl modulates basicity” (Bioorg Med Chem, 2009).

Experiment: Dissociation constant, pKa by potentiometric titration method
Format: physicochemical
Method in brief: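 Each compound dissolved in ionic-strength-adjusted water (0.15 M), titrated with 0.5 M KOH up to pH 11. Steps capped at 0.2 pH units; each point recorded once drift fell below 0.002 pH/min. Electrode checked in pH 7.00 buffer and calibrated by blank titration daily.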

Compound | pKa
CCCN1CCN(c2ccccc2)CC1 | 7.96
CCCN1CCN(c2cccc(Cl)c2)CC1 | 7.83
CCCN1CCN(c2ccccc2C(F)(F)F)CC1 | 8.8
CCCN1CCN(c2ccccc2C#N)CC1 | 7.92
CCCN1CCN(c2cccc(C)c2)CC1 | 7.83
CCCN1CCN(c2cccc(O)c2)CC1 | 7.82
CCCN1CCN(c2ccc(C#N)cc2)CC1 | 7.78
CCCN1CCN(c2ccc(OC)cc2)CC1 | 7.88
CCCN1CCN(c2cccc(OC)c2)CC1 | 7.86
CCCN1CCN(c2ccccc2C)CC1 | 8.39
CCCN1CCN(c2cccc(C(N)=O)c2)CC1 | 7.76
CCCN1CCN(c2ccccc2[N+](=O)[O-])CC1 | 7.94
CCCN1CCN(c2ccc(O)cc2)CC1 | 7.92
CCCN1CCN(c2ccccc2Cl)CC1 | 8.07
CCCN1CCN(c2ccc(Cl)cc2)CC1 | 7.83
CCCN1CCN(c2ccc([N+](=O)[O-])cc2)CC1 | 7.59
CCCN1CCN(c2cccc(C#N)c2)CC1 | 7.67
CCCN1CCN(c2ccccc2C(N)=O)CC1 | 8.14
CCCN1CCN(c2ccc(C(N)=O)cc2)CC1 | 7.84
CCCN1CCN(c2ccc(C)cc2)CC1 | 7.92
CCCN1CCN(c2ccccc2O)CC1 | 8.05
CCCN1CCN(c2cccc(C(F)(F)F)c2)CC1 | 7.81
CCCN1CCN(c2cccc([N+](=O)[O-])c2)CC1 | 7.7
CCCN1CCN(c2ccc(C(F)(F)F)cc2)CC1 | 7.84
CCCN1CCN(c2ccccc2OC)CC1 | 8.29
